# In the library only some 1.1% were active in any assay of this set; here they are far more common.
# GRK2 inh = inhibitors of human GRK2 displacing RNA aptamer | AID 488847 | bead flow cytometry, FAM-aptamer displacement from GRK2 | hit rate 0.59% among 330,000 | P25098 | inhibition of aptamer binding, % at 10 µM;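 active = inhibition of aptamer binding above 40%, roughly 3 SD of noise, on plates passing a quality check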;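 also: median bead fluorescence of bound FAM aptamer so fluorescent compounds give negative values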
# procasp3 activ = procaspase-3 (human) activation; activation, % at 8.5 µM; P42574; AID 463141; recombinant procaspase-3 D3A, Ac-DEVD-pNA absorbance 405 nm; hit rate 0.11% among 330,000;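 active = activation above the mean of all tested compounds plus 3 SD, cut at about 21% in these data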
# Target sequence (P42574 whole entry D9A/D28A/D175A): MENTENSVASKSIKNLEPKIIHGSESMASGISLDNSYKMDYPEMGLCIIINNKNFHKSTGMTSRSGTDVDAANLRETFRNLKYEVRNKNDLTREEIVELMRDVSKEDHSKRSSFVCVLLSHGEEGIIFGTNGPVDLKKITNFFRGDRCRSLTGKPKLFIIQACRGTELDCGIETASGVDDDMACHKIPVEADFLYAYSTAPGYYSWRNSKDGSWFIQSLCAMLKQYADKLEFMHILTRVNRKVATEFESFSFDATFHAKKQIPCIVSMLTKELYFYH
#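 Test system: Procaspase-3 D3A mutant; medium: Zinc-free HEPES/NaCl buffer with 0.01% Triton X-100 at pH 7.4; reagent: DEVD-pNA substrate; doses: one concentration, 8.5 µM nominal, 0.8% DMSO; times: 1 h preincubation plus 2 h reaction at 25 °C; signal: Epi-absorbance at 405 nm of released p-nitroaniline, 0 and 120 min; replicates: singlicate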
# aDG glyco up = increases alpha dystroglycan glycosylation | Pro5-aDG cells, alpha-DG glycosylation AlphaScreen (IIH6); 0% Pro5, 100% B10-LARGE cell signal | activation, % at 10 µM | hit rate 0.22% among 360,000;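 active = activation of at least 8% versus controls, or a plate z-score of at least 8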;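 also: Pro5 are CHO cells carrying HIG-tagged alpha-DG that lacks glycosylation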
# proCasp7 act = activates human procaspase-7, counter-screen for procaspase-3 activators | P55210 | recombinant procaspase-7, Ac-DEVD-pNA absorbance 405 nm; D23A/D198A/D206A triple mutant, cannot self-cleave; scale: DMSO 0, 5 µM enzyme 100 | activation, % at 8.5 µM | hit rate 0.093% among 330,000 | AID 463210;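 active = percent activation above the screen-wide mean plus 3 SD, cut at about 25% in these data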
# Target sequence (P55210 whole entry D23A/D198A/D206A): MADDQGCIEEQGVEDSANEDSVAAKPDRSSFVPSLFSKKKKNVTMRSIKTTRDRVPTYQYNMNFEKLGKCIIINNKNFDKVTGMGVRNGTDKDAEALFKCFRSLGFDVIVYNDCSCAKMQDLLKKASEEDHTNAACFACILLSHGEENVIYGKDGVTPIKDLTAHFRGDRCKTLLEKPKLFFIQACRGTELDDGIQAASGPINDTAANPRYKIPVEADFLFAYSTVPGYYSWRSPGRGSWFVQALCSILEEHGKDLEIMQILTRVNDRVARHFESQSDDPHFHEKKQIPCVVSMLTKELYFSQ
#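 Assay system: Uncleavable procaspase-7 mutant enzyme; Input: 2 µM procaspase-7 mutant as dispensed; Also added: DEVD-pNA substrate; Medium: Zinc-free HEPES pH 7.4 with 300 mM NaCl, 0.01% Triton X-100; Timing: 1 h compound preincubation, 2 h substrate cleavage, 25 °C; Measured by: Epi-absorbance of released pNA at 405 nm, two timepoints.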
# CaV13 ICDI inh = Disruptors of the CACNA1D IQ motif to Ca2+-dependent inactivation inhibitor domain association, primary screening, Förster resonance energy transfer in intact living …; HEK cells, CFP/YFP FRET ICDI-IQ, plate reader, 10 min; percent FRET-ratio fall versus neutral wells; inhibition, % at 12.3 µM; hit rate 0.098% among 340,000;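 active = mean replicate inhibition of at least 30% and at least 1% of replicates passing that level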
# T cell modulator = modulates CD8 T cell binding to vesicles. 2C CD8+ T cell-vesicle binding, flow cytometry; stronger effect = lower value. response (vesicle binding), % at 7 µM. hit rate 0.068% among 330,000;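 active = response, share of CD8 T cells binding vesicles, and their 90th percentile fluorescence all below set limits, cut at about 80% in these data, passing the limit was not always enough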;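 also: values below 100% mean blocked vesicle binding to the CD8+ T cells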
#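 Assay system – 2C mouse CD8+ T cells · Also added – QL9-loaded Drosophila micro-vesicles · Timing – Cell–vesicle co-incubation 1.5 h at 37 °C, staining 20 min on ice · Signal – flow cytometry of vesicle-bound cells · Measure – percent CD8+ FL2 mean versus row control · Controls – Peptide-free naked vesicles (low) and QL9 vesicles with 0.7% DMSO vehicle (high)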
# GRK2 CP1 = confirmation of human GRK2 inhibitors displacing RNA aptamer | aptamer displacement, % at 10 µM | AID 504451 | bead-bound GRK2, FAM-aptamer displacement, flow cytometry | hit rate 4% among 2,000 | shares compounds with GRK2 inh;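 active = aptamer displacement above 40%, near three times the noise of non-fluorescent compounds, on plates passing quality checks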;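 also: negative values mostly reflect intrinsic compound fluorescence rather than true enhancement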
# Aptamer quench SP = quenches fluorescent RNA aptamer, GRK2 hit artifact; fluorescence response (% of DMSO), % at 10 µM; 2,000 tested, under 10 active; shares compounds with GRK2 inh; Carboxyfluorescein RNA aptamer on beads, flow cytometry quenching; stronger effect = lower value;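 active = compounds that quench the bead-bound fluorescent RNA probe, cutting fluorescence to under half of the solvent control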;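 also: counterscreen run without GRK2 so only probe quenching by compound is measured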
# GRK2 CP2 = human GRK2 inhibition confirmation, cherry pick 2; shares compounds with GRK2 inh; bead-bound GRK2, FAM-aptamer displacement, flow cytometry; inhibition of aptamer binding, % at 10 µM; 360 tested, under 10 active;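 active = inhibition of aptamer binding above 40%, about triple the noise seen with nonglowing compounds, on plates passing quality control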;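 also: negative values mostly come from compounds that fluoresce themselves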
# FAM quench SP = aptamer fluorescence quenching in GRK2 counter-screen; shares compounds with GRK2 inh; carboxyfluorescein RNA aptamer beads, flow cytometry quenching; stronger effect = lower value; fluorescence response vs DMSO, % at 10 µM; 360 tested, under 10 active; AID 588494;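 active = response vs DMSO under 50%, meaning signal dropped by over half, treated as fluorescence quencher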;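 also: labelled aptamer on streptavidin beads without GRK2 as a quench counter-screen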
# A number is an active result; n = inactive; x = not tested or not shown; ! = not active in a repeat.
SMILES,GRK2 inh,procasp3 activ,aDG glyco up,proCasp7 act,CaV13 ICDI inh,T cell modulator,GRK2 CP1,Aptamer quench SP,others
Cc1cccc(NC(=O)C2=C(O)c3ccccc3N(C)S2(=O)=O)c1,n,n,n,n,n,n,x,x,
CCC1CCCCN1Cc1nc2c(c(=O)n(C)c(=O)n2C)n1CCC(C)C (stereo not drawn),n,n,n,n,n,n,n,n,
O=C(c1ccccc1)c1cc([N+](=O)[O-])ccc1N1CCCC1,100,n,n,n,n,n,x,x,GRK2 CP2=n;FAM quench SP=n
CCCc1cc(=O)[nH]c(SCC(=O)c2c[nH]c3ccccc23)n1,59,n,n,n,n,n,n,n,
O=C(COc1coc(CN2CCCc3ccccc32)cc1=O)Nc1ccc([N+](=O)[O-])cc1,62.0,n,n,n,n,n,n,n,
COC(=O)c1cc2c(c3c4cc(OC)ccc4n(S(=O)(=O)c4ccc(OC)cc4)c13)C(=O)N(Cc1ccccc1OC)C2,x,x,x,x,n,x,x,x,
COc1ccc(N2CCN(C(=O)NC(=O)c3ccccc3)CC2)cc1,57,n,n,n,n,n,x,x,GRK2 CP2=n;FAM quench SP=n
C[C@@H]1CN([C@@H](C)CO)C(=O)CCCn2cc(nn2)CO[C@H]1CN(C)C(=O)c1ccncc1,x,x,x,x,n,x,x,x,
O=C(Cc1cccs1)N(Cc1cccs1)C1(C(=O)NC2CCCC2)CCCCC1,n,n,n,n,n,n,x,x,
O=C(CCNC(=O)N1CC(=O)Nc2ccccc21)Nc1ccc(F)c(Cl)c1,n,n,n,n,n,n,x,x,
Cn1nccc1C(=O)Oc1cccc(/C=N/NC(=O)c2ccccc2O)c1,n,n,n,n,n,n,x,x,
CC(C)(C)c1ccc(C#C[C@@H]2C=C[C@@H](O)[C@@H](COC(=O)NCc3ccccc3)O2)cc1,x,x,x,x,n,x,x,x,
O=C(CCCN1C(=O)/C(=C\c2ccco2)SC1=S)Nc1ccc(O)cc1C(=O)O,45,n,n,n,n,n,n,n,
CCCCOc1ccc(CSCCNC(=S)Nc2ccccc2)cc1,n,n,n,n,x,n,x,x,
CC(C)c1nnc(NC(=O)c2cccc(-n3cnnn3)c2)s1,n,n,n,n,x,n,x,x,
COc1cc(Cc2nc3ccccc3n2C(C)c2nc3ccccc3[nH]2)cc(OC)c1 (stereo not drawn),x,x,n,x,n,x,x,x,
Nc1[nH]c(C(=O)c2ccc(Br)cc2)c(-c2ccc3ccccc3c2)c1C(=O)NCCc1c[nH]c2ccccc12,x,x,x,x,n,x,x,x,
CSCc1cc(N(C)C)nc(SCc2ccc(Cl)c(Cl)c2)n1,76,n,n,n,n,n,n,n,
CCOc1ccccc1C1c2[nH]c3ccccc3c2C[C@H]2C(=O)N(C3CCN(Cc4ccccc4)CC3)CC(=O)N12 (stereo partly drawn),n,x,n,x,n,n,n,n,
NC(Cc1ccc(O)cc1)C(=O)NN=Cc1ccccc1Cl (stereo not drawn),x,x,x,x,n,x,x,x,
CC1(C)Cc2c(sc(N)c2C#N)C(C)(C)N1,n,n,n,n,n,n,x,x,
COCCn1c(=O)[nH]c2cc(C(=O)Nc3ccc(OC)c(Cl)c3)ccc2c1=O,57,n,n,n,x,n,n,n,
C=CCNC(=O)c1onc(CSc2ccccn2)c1C(=O)NCC=C,n,n,n,n,n,n,x,x,
O=C1CC(c2cccs2)c2cc3c(cc2N1)OCCO3 (stereo not drawn),n,n,n,n,n,n,x,x,
O=C(CSc1nc2ccccc2[nH]1)N1CCN(S(=O)(=O)c2ccc(Cl)cc2)CC1,45,n,n,n,n,n,n,n,
SMILES,GRK2 inh,procasp3 activ,aDG glyco up,proCasp7 act,CaV13 ICDI inh,T cell modulator,GRK2 CP1,Aptamer quench SP,others
Cc1occc1C(=O)NCc1cccc(CNC(=O)c2ccoc2C)c1,47.0,n,n,n,x,n,n,n,
Cc1cc(=O)oc2cc(OC(C(=O)O)c3ccccc3)ccc12 (stereo not drawn),84,n,n,n,n,n,n,n,
O=c1[nH]n(-c2ccc(F)cc2)c2ncccc12,53,n,n,n,n,n,n,n,
C[C@@H]1ON(C)[C@H]2C[C@H]3c4[nH]c5c(-c6ccc(F)cc6)cccc5c4CCN3C(=O)[C@@H]12,x,x,x,x,n,x,x,x,
CC(C)Cn1c(CN(C)Cc2ccccc2)nc2c1c(=O)n(C)c(=O)n2C,76.0,n,n,n,n,n,n,n,
CSc1ccc(Cl)c(C(=O)N2CCN(c3ncccn3)CC2)c1,43.0,n,n,n,n,n,x,x,GRK2 CP2=n;FAM quench SP=n
COc1ccccc1N1CCN(C(=O)CN(C2CCCCC2)S(C)(=O)=O)CC1,47,n,n,n,n,n,n,n,
O=C1CC(c2ccc3c(c2)OCCO3)Oc2ccc([N+](=O)[O-])cc21 (stereo not drawn),42,n,n,n,n,n,n,n,
COc1ccc(OC)c(C(C(=O)NC2CCCCC2)N(C(=O)c2snc(C(N)=O)c2N)c2ccccc2OC)c1 (stereo not drawn),n,n,n,n,n,n,x,x,
CCCCCCCCN1C(=O)[C@@H](CC(=O)N2CCSCC2)C[C@@]2(C(=O)OC)C1=C[C@H](C1CCCC1)O[C@@H]2C,x,x,x,x,n,x,x,x,
Nc1nc(N(Cc2ccccc2)Cc2ccccc2)nc(C(F)(F)F)n1,43.0,n,n,n,n,n,x,x,GRK2 CP2=n;FAM quench SP=n
O=C(NS(=O)(=O)c1ccccc1[N+](=O)[O-])[C@H]1O[C@@H](n2ccc(=O)[nH]c2=O)[C@H](O)[C@@H]1O,x,x,x,x,n,x,x,x,
Cc1cc(O)cc(=O)n1-c1cc(F)c(F)c(F)c1,x,x,x,x,n,x,x,x,
NC(=O)C[C@H](N)c1cn([C@@H](CC(N)=O)C(=O)N2CCNCC2)nn1,49.0,n,n,n,n,n,n,n,
COCCCNCCOCCOc1ccc(C)cc1Br,100,n,n,n,n,n,x,x,GRK2 CP2=n;FAM quench SP=n
COCCNCCCOc1ccc(Br)cc1Cl,n,n,n,n,n,n,x,x,
CC(C)NC(=O)OC[C@H]1O[C@H](C#Cc2ccc(C(C)(C)C)cc2)C=C[C@H]1O,x,x,x,x,n,x,x,x,
COc1ccccc1N1CCN(C(=O)CN(c2ccccc2OC)S(=O)(=O)c2ccccc2)CC1,n,n,n,n,n,n,x,x,
COc1ccc(-c2ccc3c(n2)CCCN3S(=O)(=O)c2ccccc2C)cc1,x,x,x,x,n,x,x,x,
